In ChEMBL document CHEMBL1133479 (J Med Chem, 2000):

Key:
[1] = target: T1, Melatonin receptor type 1B (Homo sapiens, UniProt P49286); assay: Binding affinity for melatonin receptor type 1B, expressed in HEK293 cells (2-[125I]iodomelatonin is used as radioligand); type: cell-based
T1 sequence (P49286 whole entry): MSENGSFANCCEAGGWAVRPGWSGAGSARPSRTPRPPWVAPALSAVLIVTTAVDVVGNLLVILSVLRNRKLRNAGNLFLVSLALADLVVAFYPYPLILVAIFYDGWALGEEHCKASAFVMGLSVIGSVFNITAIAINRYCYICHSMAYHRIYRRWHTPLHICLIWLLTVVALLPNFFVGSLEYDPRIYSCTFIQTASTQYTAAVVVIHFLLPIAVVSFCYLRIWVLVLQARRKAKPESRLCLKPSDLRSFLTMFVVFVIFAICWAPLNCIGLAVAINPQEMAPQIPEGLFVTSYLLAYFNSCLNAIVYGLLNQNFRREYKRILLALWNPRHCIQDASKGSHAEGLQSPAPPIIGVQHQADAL

[2] = target: Melatonin receptor type 1A (Homo sapiens, UniProt P48039); assay: Binding affinity for human melatonin receptor type 1A, expressed in HEK293 cells (2-[125I]iodomelatonin is used as radioligand); type: cell-based
Chain of Melatonin receptor type 1A (P48039 whole entry): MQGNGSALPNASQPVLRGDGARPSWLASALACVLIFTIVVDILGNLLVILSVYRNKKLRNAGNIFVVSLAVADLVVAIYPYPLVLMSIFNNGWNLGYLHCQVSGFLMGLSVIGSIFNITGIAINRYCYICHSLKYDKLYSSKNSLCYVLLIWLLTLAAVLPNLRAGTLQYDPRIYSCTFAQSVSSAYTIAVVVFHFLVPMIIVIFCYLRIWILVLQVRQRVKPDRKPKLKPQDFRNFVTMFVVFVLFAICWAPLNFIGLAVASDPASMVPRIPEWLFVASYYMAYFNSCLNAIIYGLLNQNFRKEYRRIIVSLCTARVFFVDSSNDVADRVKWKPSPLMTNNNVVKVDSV

Melatonin receptor = Melatonin receptor (Gallus gallus, UniProt P49288+P51050+P49285); assay: Binding affinity is evaluated for chicken brain melatonin receptor using 2-[125I]iodomelatonin as radioligand
[3] = Melanophore aggregation of the dermal melanocytes of Xenopus laevis tadpoles with regard to melatonin (=1); type: functional
[4] = Melanophore aggregation of the dermal melanocytes of Xenopus laevis tadpoles; type: functional
[5] = compound is evaluated for melanophore aggregation of the dermal melanocytes of Xenopus laevis tadpoles with regard to melatonin (=1); type: functional
[6] = Percentage of maximum effect observed with regard to that of melatonin (100%); type: functional
Summary of the method: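 Tadpole skin-lightening assay (melanophore index, 5 concentrations, 15 min exposure).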

| SMILES | Ki [1] | Ki [2] | Ki (Melatonin receptor) | Potency [3] | EC50 [4] | Potency [5] | Effect [6] |
| --- | --- | --- | --- | --- | --- | --- | --- |
| CCC(=O)NCC1CCc2c(OC)ccc3ccc(OC)c1c23 (configuration not stated) | 0.153 nM | 0.012 nM | 0.011 nM |  |  |  |  |
| CC(=O)NCC1CCc2cccc3cccc1c23 (configuration not stated) | 0.22 nM | 1.2 nM | 5.5 nM |  |  |  |  |
| CCCC(=O)NCCC1CCc2cccc3ccc(OC)c1c23 (configuration not stated) |  |  | 0.43 nM |  |  |  |  |
| CCCC(=O)NCCC1CCc2c(OC)ccc3ccc(OC)c1c23 (configuration not stated) | 0.19 nM | 0.057 nM | 0.14 nM | 37.7 | 0.18 nM |  |  |
| CCC(=O)NCC1Cc2cccc3cccc1c23 (configuration not stated) | 0.22 nM | 2.65 nM | 14.3 nM |  |  |  |  |
| CCC(=O)NCCC1CCc2c(OC)ccc3cccc1c23 (configuration not stated) | 4.03 nM | 2.08 nM | 31.7 nM |  |  |  |  |
| CCCC(=O)NCCC1Cc2cccc3ccc(OC)c1c23 (configuration not stated) | 0.34 nM | 0.37 nM | 2.4 nM |  |  |  |  |
| CCCC(=O)NCC1CCc2c(OC)ccc3cccc1c23 (stereo in doubt; 13c) | 0.11 nM | 0.45 nM | 0.36 nM |  | 1.61 nM | 13.3 |  |
| COc1ccc2cccc3c2c1C(CNC(C)=O)CC3 (configuration not stated) | 0.094 nM | 0.01 nM | 0.04 nM | 67.9 | 0.1 nM |  |  |
| CCCC(=O)NCC1CCc2c(OC)ccc3ccc(OC)c1c23 (single isomer, unassigned; (+)) |  |  | 0.31 nM |  |  |  |  |
| COc1ccc2cccc3c2c1CCC3CCNC(C)=O (configuration not stated) | 11.8 nM | 8.9 nM | 145 nM |  | > 1000 nM |  | 50% |
| COc1ccc2cccc3c2c1CCC3CNC(C)=O (configuration not stated) | 0.41 nM | 0.8 nM | 0.9 nM | 0.11 | 57.8 nM |  |  |
| CCCC(=O)NCC1CCc2cccc3cccc1c23 (configuration not stated) | 0.18 nM |  | 3.2 nM |  |  |  |  |
| CCCC(=O)NCC1Cc2cccc3ccc(OC)c1c23 (stereo in doubt; 20c) | 0.35 nM | 0.37 nM | 0.16 nM | 14.7 | 0.46 nM |  |  |
| COc1ccc2ccc(OC)c3c2c1CCC3CCNC(C)=O (configuration not stated) | 0.55 nM | 0.2 nM | 3.6 nM | 2.5 | 2.65 nM |  |  |
| CC(=O)NCC1Cc2cccc3cccc1c23 (configuration not stated) | 0.51 nM | 4.24 nM | 36.1 nM |  | > 1000 nM |  | < 50% |
| O=C(NCCC1Cc2cccc3cccc1c23)C1CC1 (configuration not stated) | 16.2 nM | 6.48 nM | 399 nM |  |  |  |  |
| CCCC(=O)NCC1Cc2cccc3ccc(OC)c1c23 (single isomer, unassigned; (+)) | 7.4 nM | 3.9 nM | 4.3 nM |  |  |  |  |
| CCCC(=O)NCCC1Cc2cccc3cccc1c23 (configuration not stated) | 1.86 nM | 6.41 nM | 73.7 nM |  |  |  |  |
| COc1ccc2cccc3c2c1C(CCNC(C)=O)C3 (configuration not stated) | 0.59 nM | 0.41 nM | 2.7 nM |  | > 1000 nM |  | 50% |
| COc1ccc2ccc(OC)c3c2c1CCC3CNC(=O)C1CC1 (configuration not stated) | 0.26 nM | 0.026 nM | 0.13 nM |  |  |  |  |
| CCCC(=O)NCC1Cc2cccc3cccc1c23 (configuration not stated) | 0.093 nM | 0.79 nM | 4.3 nM |  | 26 nM |  | < 50% |
| CCCC(=O)NCCC1CCc2c(OC)ccc3cccc1c23 (configuration not stated) |  |  | 28.1 nM |  |  |  |  |

| SMILES | Ki [1] | Ki [2] | Ki (Melatonin receptor) | Potency [3] | EC50 [4] | Potency [5] | Effect [6] |
| --- | --- | --- | --- | --- | --- | --- | --- |
| COc1ccc2cccc(CCNC(C)=O)c2c1 [AGOMELATINE] |  |  |  | 0.8 | 0.53 nM |  |  |
| CCCC(=O)NCC1CCc2c(OC)ccc3cccc1c23 (single isomer, unassigned; (-)) | 0.068 nM | 0.11 nM | 0.8 nM |  |  |  |  |
| CCCC(=O)NCC1CCc2cccc3ccc(OC)c1c23 (configuration not stated) | 0.069 nM | 0.008 nM | 0.02 nM | 84.8 | 0.08 nM |  |  |
| COc1ccc2cccc3c2c1CCC3CCNC(=O)C1CC1 (configuration not stated) | 13.2 nM | 1.89 nM | 43.4 nM |  |  |  |  |
| O=C(NCC1Cc2cccc3cccc1c23)C1CC1 (configuration not stated) | 0.57 nM | 1.06 nM | 40.5 nM |  |  |  |  |
| CCC(=O)NCC1CCc2c(OC)ccc3cccc1c23 (configuration not stated) | 0.13 nM | 0.19 nM | 0.7 nM |  |  |  |  |
| COc1ccc2ccc(OC)c3c2c1CCC3CNC(C)=O (configuration not stated) | 0.145 nM | 0.015 nM | 0.054 nM | 271.6 | 0.025 nM |  |  |
| CC(=O)NCCC1Cc2cccc3cccc1c23 (configuration not stated) | 3.83 nM | 6.5 nM | 123.3 nM |  | > 1000 nM |  | < 50% |
| COc1ccc2cccc3c2c1C(CNC(=O)C1CC1)C3 (configuration not stated) | 0.31 nM | 1.32 nM | 3.8 nM |  |  |  |  |
| CCCC(=O)NCC1CCc2c(OC)ccc3ccc(OC)c1c23 (single isomer, unassigned; (-)) |  |  | 0.034 nM |  |  |  |  |
| CCC(=O)NCCC1Cc2cccc3cccc1c23 (configuration not stated) | 1.86 nM | 4.34 nM | 101.8 nM |  |  |  |  |
| COc1ccc2cccc3c2c1C(CCNC(C)=O)CC3 (configuration not stated) | 0.39 nM | 0.1 nM | 24.4 nM | 0.007 | 428 nM |  |  |
| COc1ccc2ccc(OC)c3c2c1CCC3CCNC(=O)C1CC1 (configuration not stated) | 1.59 nM | 0.66 nM | 11.2 nM |  |  |  |  |
| COc1ccc2cccc3c2c1C(CNC(C)=O)C3 (configuration not stated) | 0.12 nM | 0.12 nM | 2.95 nM | 1.33 | 5.08 nM |  |  |
| CCCC(=O)NCC1CCc2c(OC)ccc3cccc1c23 (stereo in doubt; 13c (+)) | 4.07 nM | 2.9 nM | 21.7 nM |  |  |  |  |
| COc1ccc2cccc3c2c1CCC3CNC(=O)C1CC1 (configuration not stated) | 0.79 nM | 0.95 nM | 4.6 nM |  |  |  |  |
| CCC(=O)NCC1Cc2cccc3ccc(OC)c1c23 (configuration not stated) | 0.085 nM | 0.1 nM | 0.9 nM |  |  |  |  |
| COc1ccc2cccc3c2c1C(CCNC(=O)C1CC1)C3 (configuration not stated) | 41.8 nM | 10 nM | 97.1 nM |  |  |  |  |
| CCCC(=O)NCC1Cc2cccc3ccc(OC)c1c23 (single isomer, unassigned; (-)) | 0.034 nM | 0.03 nM | 0.15 nM |  |  |  |  |
| CCC(=O)NCCC1CCc2c(OC)ccc3ccc(OC)c1c23 (configuration not stated) | 0.55 nM | 0.07 nM | 0.8 nM |  |  |  |  |
| CCC(=O)NCCC1Cc2cccc3ccc(OC)c1c23 (configuration not stated) | 0.24 nM | 0.22 nM | 4.75 nM |  |  |  |  |
| CCCC(=O)NCC1CCc2c(OC)ccc3ccc(OC)c1c23 (stereo in doubt; 15c) | 0.1 nM | 0.016 nM | 0.07 nM | 1697 | 0.004 nM |  |  |
